Here are results for five compounds from ChEMBL document CHEMBL4732186, “Targeting the transmembrane domain 5 of latent membrane protein 1 using small molecule modulators” (Eur J Med Chem, 2021).

Structures are written as SMILES. Bounds are passed on as bounds.

The test system of one series is Escherichia coli. Kind of series: Antibacterial activity against Escherichia coli FHK12. Type of series: ADME, organism-based. The procedure, abridged:
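FHK12 E. coli transformed by heat shock (42 °C, 90 s) with the ToxR7-TMD-5 plasmid. Grown in LB with 0.0025% arabinose and 30 µg/mL chloramphenicol plus a range of test-compound concentrations, shaken at 37 °C for 20 h, five replicate cultures. Growth read as OD at 600 nm.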

Series [1] in a line: Inhibition of recombinant EpsteinBarr virus Transmembrane domain 5 of latent membrane protein 1 transformed into Escherichia coli FHK12 cells assessed as disruption of oligomerization by measuring ToxR transcription activity assay. The arrangement: species or system human gammaherpesvirus 4.
Series [2] is described as follows: Binding affinity to EpsteinBarr virus Transmembrane domain 5 of latent membrane protein 1 assessed as dissociation constant by spectrofluorimetric analysis. Also noted: species or system human gammaherpesvirus 4.
A short description of series [3]: Apparent permeability in dog MDCK cells measured after 150 mins. Type of series: ADME, cell-based, Canis lupus familiaris. In a few lines: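 MDCK cells (passage 20-35) seeded at 5×10^4 cells/well on 0.4 µm Transwell inserts and grown 4-5 days to confluence. Monolayers washed with HBSS pH 7.4 and equilibrated 30 min. Compound added apically or basolaterally; receiver side sampled at 150 min, then frozen and lyophilized. TEER checked afterward for monolayer integrity.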

The test system of another series is human gammaherpesvirus 4. As to the kind of experiment: Potency index, ratio of IC50 of pentamidine to IC50 of compound for inhibition of recombinant EpsteinBarr virus Transmembrane domain 5 of latent membrane protein 1 transformed into FHK12 cells by ToxR assay. In a few lines: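 ToxR7-TMD-5 plasmid heat-shocked into FHK12 E. coli; cultures in LB with 0.0025% arabinose and 30 µg/mL chloramphenicol with graded compound concentrations, five replicates, shaken 37 °C for 20 h. Cells lysed with Z buffer/SDS, then ONPG (0.4% w/v) added; β-galactosidase followed at 405 nm for 20 min at 28 °C.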

As to `N=C(N)c1ccc(NCCCCCNc2ccc(C(=N)N)cc2)cc1`, the IC50 in the series on Escherichia coli was > 200 µM; in series [1], 31.2 µM. The equilibrium dissociation constant (Kd) in series [2] came out at 7.3 µM.
The matching figures for `N=C(N)c1ccc(NC(=O)CCC(=O)Nc2ccc(C(=N)N)cc2)cc1`: > 200 µM, 112 µM and 13.5 µM.
As to `N=C(N)c1ccc(NC(=O)CCCCC(=O)Nc2ccc(C(=N)N)cc2)cc1`, the results for the IC50 (with Escherichia coli; in series [1]) were > 200 µM and 42 µM, respectively. In addition, the Kd in series [2] was found to be 8.9 µM.
Consider `N=C(N)c1ccc(C(=O)NCCCNC(=O)c2ccc(C(=N)N)cc2)cc1`, for which the apparent permeability coefficient (Papp) at 2.5 h in series [3] is 1.07 ×10⁻⁶ cm/s. The IC50 (with Escherichia coli; in series [1]) was > 200 µM in each case.
For `N=C(N)c1ccc(NC(=O)CCCC(=O)Nc2ccc(C(=N)N)cc2)cc1`, in series [3], the Papp at 2.5 h worked out at 4.28 ×10⁻⁶ cm/s. In addition, the IC50 in the series on Escherichia coli was found to be 56.4 µM; in series [1], 0.6 µM. In addition, the Kd in series [2] was found to be 2.6 µM. The Ratio IC50 in the series with human gammaherpesvirus 4 came out at 15.
